Here are results for six compounds from ChEMBL document CHEMBL5576156, “New pyrazole-pyridazine hybrids as selective COX-2 inhibitors: design, synthesis, molecular docking, in silico studies and investigation of their anti-inflammatory potential by evaluation of TNF-α, IL-6, PGE-2 and NO in LPS-induced RAW264.7 macrophages” (RSC Med Chem, 2024).

The subject of test [1] is Rattus norvegicus. Kind of test: Antiinflammatory activity against carrageenin-induced rat paw edema at 10 mg/kg, po pretreated with carrageenin for 1 hr followed by compound addition and measured after 3 hrs. It is filed as functional. On the technique in general: The carrageenan paw model is a standard test of acute inflammation.
For test [2], the system named is RAW264.7. Briefly: Antiinflammatory activity against LPS induced mouse RAW264.7 cells assessed as decrease in TNFalpha production at 50 uM after 24 hrs by ELISA. It is filed as functional. Further details: scale not given: the % may be the effect or the level left. Put shortly:
(§1)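 RAW264.7 cells seeded at 5 × 10^3 per well and held 24 h at 37 °C, 5% CO2. Test compound given at 50 μM together with LPS 1 μg mL−1. Untreated cells were the blank, and LPS + DMSO (0.1% v/v final) was the negative control. IL-6, PGE-2 and TNF-α in the medium were measured by ELISA kits 24 h after treatment.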
(In general: In an ELISA, binding on a coated surface is turned into a signal by an enzyme label.)

Test [3] has as its system RAW264.7. Kind of test: Antiinflammatory activity against LPS induced mouse RAW264.7 cells assessed as decrease in IL6 production at 50 uM after 24 hrs by ELISA. It is filed as functional. Also noted: scale not given: the % may be the effect or the level left. Put shortly:
as §1

Test [4] deals with RAW264.7. Briefly: Antiinflammatory activity against LPS induced mouse RAW264.7 cells assessed as decrease in PGE2 production at 50 uM after 24 hrs by ELISA. It is filed as functional. Further details: scale not given: the % may be the effect or the level left. Put shortly: as §1
The subject of test [5] is RAW264.7. Kind of test: Antiinflammatory activity in LPS-induced mouse RAW264.7 cells assessed as inhibition of NO production at 20 uM pretreated for 2 hrs followed by LPS stimulation and measured after 24 hrs by Griess reagent based assay. It is filed as functional. The following applies: time 26 hrs. Also noted: scale not given: the % may be the effect or the level left. Put shortly: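 RAW264.7 cells pretreated with compound for 2 h, then stimulated with LPS 1 μg mL−1 for 24 h. Culture medium was mixed 1:1 with Griess reagent and held 10 min at room temperature. Absorbance at 540 nm was read as the NO indicator.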
In general terms: Griess reagent forms a coloured azo dye with nitrite.

The target of test [6] is T1, Prostaglandin G/H synthase 2 (Homo sapiens) (UniProt P35354).
T1 sequence (whole entry): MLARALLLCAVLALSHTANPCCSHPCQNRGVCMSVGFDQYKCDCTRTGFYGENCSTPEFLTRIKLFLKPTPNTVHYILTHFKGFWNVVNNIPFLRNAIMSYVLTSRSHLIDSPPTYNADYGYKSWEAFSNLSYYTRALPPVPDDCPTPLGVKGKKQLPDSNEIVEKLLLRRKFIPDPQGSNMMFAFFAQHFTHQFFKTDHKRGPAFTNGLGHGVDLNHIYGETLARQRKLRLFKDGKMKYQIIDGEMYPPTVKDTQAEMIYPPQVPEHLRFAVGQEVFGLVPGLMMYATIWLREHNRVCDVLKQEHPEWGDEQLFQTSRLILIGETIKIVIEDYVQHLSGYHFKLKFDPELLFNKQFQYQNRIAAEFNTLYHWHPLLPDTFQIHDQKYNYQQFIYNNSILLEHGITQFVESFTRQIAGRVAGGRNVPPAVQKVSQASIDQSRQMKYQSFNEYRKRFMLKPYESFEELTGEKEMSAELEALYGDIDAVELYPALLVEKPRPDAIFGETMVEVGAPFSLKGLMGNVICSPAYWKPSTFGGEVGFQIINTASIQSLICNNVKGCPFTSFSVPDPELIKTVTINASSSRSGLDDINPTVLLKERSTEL
Kind of test: Inhibition of COX-2 in human whole blood at 8 uM incubated for 24 hrs by immunoassay relative to control. The format is tissue-based.

Molecules are shown by their SMILES.

`Cc1cc(C)n(-c2ccc(=O)n(CC(=O)NCc3ccccc3)n2)n1`: the Activity in test [1] was found to be 84%.

Regarding `Cc1ccc(-c2cc(C(F)(F)F)nn2-c2ccc(S(N)(=O)=O)cc2)cc1` [CELECOXIB], the Activity is reported as 75% in test [2], 83% in test [3] and 69% in test [4].

Regarding `NC1=NN=C(/N=C/c2ccc(Br)cc2)C1c1ccc(Cl)nn1` (stereo unspecified), the Activity is on record as 65% in test [2], 65% in test [3], 60% in test [4] and 53% in test [5].

As a reminder, the inhibition is the share of the control response that was lost under treatment. `Cc1ccc(-c2cc(C(F)(F)F)nn2C2=NNC(Cl)C=C2)cc1` (stereo unspecified): the inhibition in test [6] amounted to 78%.

As for `COc1cc(/C=N/C2=NN=C(N)C2c2ccc(Cl)nn2)cc(OC)c1OC` (stereo unspecified), the Activity in test [2] was 70%; in test [3], 78%; in test [4], 64%; in test [5], 70%.

Regarding `COc1cc(/C=N/C2=NNC(=O)C2c2ccc(Cl)nn2)cc(OC)c1OC` (stereo unspecified), the values for the Activity in test [2], in test [3] and in test [4] were 48%, 62% and 44%, respectively.
